Results of several laboratories.
Target: Dual specificity mitogen-activated protein kinase kinase 7 (MAP2K7, Homo sapiens, UniProt O14733)
Residues used in one study (O14733 1-419): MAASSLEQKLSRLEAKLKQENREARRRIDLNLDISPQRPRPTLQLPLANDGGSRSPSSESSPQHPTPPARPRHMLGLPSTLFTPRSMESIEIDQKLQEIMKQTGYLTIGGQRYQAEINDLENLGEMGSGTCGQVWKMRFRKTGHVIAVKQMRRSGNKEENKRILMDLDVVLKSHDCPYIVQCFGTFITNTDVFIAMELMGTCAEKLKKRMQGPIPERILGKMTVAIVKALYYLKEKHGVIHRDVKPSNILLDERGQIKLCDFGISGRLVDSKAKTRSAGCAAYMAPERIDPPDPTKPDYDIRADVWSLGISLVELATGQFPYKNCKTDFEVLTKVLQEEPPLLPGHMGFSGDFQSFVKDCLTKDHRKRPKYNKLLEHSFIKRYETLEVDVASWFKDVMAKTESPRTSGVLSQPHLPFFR

The remaining binding of `c1cnn2ncc(-c3ccnc(N4CCC45COC5)n3)c2c1` is reported as 72% (binding; 1 µM).
The remaining binding of `O=C(Nc1c[nH]nc1C(=O)NC1CCNCC1)c1cc(F)cc(F)c1` is reported as 86% (binding; competition with immobilised ligand; 1 µM).
For `CCN1CCN(Cc2ccc(C(=O)Nc3ccc(C)c(Oc4ccc5c(c4)CC(=O)N5)c3)cc2C(F)(F)F)CC1`, the remaining binding was 97% (binding; competition with immobilised ligand; 1 µM).
For `CC1=C(C#N)[C@@H](c2ccc3[nH]nc(C)c3c2)C(C#N)=C(c2ccc(Cl)cc2)N1`, the remaining binding was 92.2% (cell-free assay; competition with immobilised ligand; 1 µM).
With `COc1ccnn2ncc(-c3ccnc(N(C)C)n3)c12` the remaining binding was 73% (binding; 1 µM).
`O=C(c1ccc(Nc2ncc(Cl)c(-c3cc4ccccc4s3)n2)cc1)N1CCC(N2CCCC2)CC1` has a remaining binding of 96% (binding; competition with immobilised ligand; 1 µM).
For `Cc1nc(Cc2cccc(C(F)(F)F)c2)sc1-c1ccc(C(N)=O)nc1`, the remaining binding was 100% (cell-free assay; competition with immobilised ligand; 1 µM).
With `Nc1ncc2c(n1)-c1c([nH]c3ccc(C#CC4CC4)cc13)CCCC2` the remaining binding was 100% (binding; competition with immobilised ligand; 1 µM).
For `O=C(NCCCN1CCOCC1)c1ccc(Nc2ncc(Cl)c(-c3ccc(Cl)s3)n2)cc1`, the remaining binding was 87% (binding; competition with immobilised ligand; 1 µM).
The remaining binding of `CN(C)c1nccc(-c2cnc3ncccn23)n1` is reported as 88% (binding; 1 µM).
`COc1cnc(Nc2cccc(S(N)(=O)=O)c2)nc1N1CCN(c2ccccc2)C(=O)C1` has a remaining binding of 92% (binding; competition with immobilised ligand; 1 µM).
With `C[C@@H]1CCN(c2nccc(-c3cnn4ncccc34)n2)C1` the remaining binding was 100% (binding; 1 µM).
With `Cc1nc(N2CC[C@@H](O)C2)ncc1-c1cc(C(F)(F)F)cc2[nH]ncc12` the remaining binding was 64% (binding; competition with immobilised ligand; 1 µM).
`CNC(=O)[C@@H]1CC[C@@H](n2c(-c3ccc4cnccc4c3)nc3ccc(C(=O)NCc4cccc(C(N)=O)c4)cc32)C1` gave a remaining binding of 100% (binding; competition with immobilised ligand; 1 µM).
`CS(=O)(=O)N1CCCC(NC(=O)[C@H](CCC2CCCCC2)NC(=O)c2ccc(CNc3ncnc4c3nnn4-c3ccccc3)cc2)C1` (some centres unmarked) has a remaining binding of 100% (cell-free assay; competition with immobilised ligand; 0.1 µM).
For `CN(CCCC(F)(F)F)c1nccc(-c2cnn3ncccc23)n1`, the remaining binding was 100% (binding; 1 µM).
The remaining binding of `CN(C)C(=O)Cn1cc(-c2nc([C@@](C)(c3ccc(-c4cnc(N)nc4)cc3)C3CC3)no2)cn1` is reported as 94% (cell-free assay; competition with immobilised ligand; 1 µM).
With `O=C(NCCCN1CCOCC1)c1ccc(Nc2nccc(-c3cc4ccccc4s3)n2)cc1` the remaining binding was 76% (binding; competition with immobilised ligand; 1 µM).
`CN(c1nccc(-c2cnn3ncccc23)n1)C1CC1` has a remaining binding of 100% (binding; 1 µM).
For `CN(C)CC#Cc1ccc(OCCCc2sc(N3CCc4cccc(C(=O)Nc5nc6ccccc6s5)c4C3)nc2C(=O)O)c(F)c1`, the remaining binding was 69% (cell-free assay; competition with immobilised ligand; 1 µM).
